# From PubChem
# MrgX1 antag – blocks BAM8-22 activation of human MrgX1 receptor; Q96LB2; MRGX1-HEK293 calcium flux, Fluo-4, BAM8-22 antagonism; hits give low values; B-score at 10 µM; 310,000 compounds, 1.3% hits; AID 588676;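 active means calcium-response B-score plate-corrected more than 3 library SD below zero, starting fluorescence within 5 deviations, no agonist response on first addition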;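 further: peak minus trough fluorescence over baseline after final BAM8-22 challenge near maximal dose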
# Target sequence (Q96LB2 whole entry, looked up): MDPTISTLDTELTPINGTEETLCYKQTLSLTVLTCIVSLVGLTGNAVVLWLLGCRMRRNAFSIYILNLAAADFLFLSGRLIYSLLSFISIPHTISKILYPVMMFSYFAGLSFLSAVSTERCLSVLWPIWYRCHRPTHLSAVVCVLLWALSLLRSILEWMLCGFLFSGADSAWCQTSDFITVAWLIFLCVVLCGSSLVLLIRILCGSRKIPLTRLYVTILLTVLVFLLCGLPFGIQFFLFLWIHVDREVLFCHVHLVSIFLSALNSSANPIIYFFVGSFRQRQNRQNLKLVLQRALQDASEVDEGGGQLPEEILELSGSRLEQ
# RGS4 act – RGS4 potentiation or activation; HEK293 M3R/inducible RGS4, carbachol calcium flux Fluo4; hits give low values; B-score at 10 µM; 310,000 compounds, 0.92% hits;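 active means B-score of the integrated calcium signal more than 4 SD below the library mean, with starting fluorescence not abnormally high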;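 further: negative B-score means reduced calcium response which marks RGS4 activation or potentiation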
#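 Material: Inducible-RGS4 HEK293 cells carrying M3 receptor; also added: carbachol at ECmax as muscarinic agonist stimulus; incubation: compound preincubation 20 min at room temperature before agonist; signal: Fluo4-AM (2 µM) calcium-flux fluorescence, kinetic read; measure: integrated calcium ratio converted to B score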
# MrgX1 agonist – activates human MrgX1 receptor signaling; B-score at 10 µM; AID 588627; MrgX1-HEK293 cells, Fluo-4 calcium fluorescence, agonist mode; hits give high values; 310,000 compounds, 0.44% hits;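 active means calcium response B-score plate-corrected fluorescence ratio at least 3 library SD, with starting fluorescence B-score inside 5 SD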
#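 Material: MrgX1-expressing HEK293 cells; input: 15,000 cells per well; doses: test compound given as first of three sequential additions; schedule: overnight plating before 1 h dye loading; technique: Fluo-4 NW calcium-flux fluorescence, kinetic read; evaluation: baseline-normalised fluorescence change ratio, B-scored; control set: plate-wise positive and negative controls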
# RGS4 inh – human RGS4 inhibition; B-score at 10 µM; 310,000 compounds, 0.45% hits; AID 463165; P49798; HEK293 M3R/RGS4 inducible, Fluo-4 calcium flux; hits give high values; triggered by carbachol at its EC20;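 active means B-score, a plate-corrected calcium signal, over three deviations above library mean, with baseline fluorescence within five deviations of library mean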;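 further: RGS4 expression induced by doxycycline in cells with stable M3 receptor; B-score is computed from the integrated fluorescence ratio over baseline after carbachol; higher B-score means a larger calcium signal and so more RGS4 inhibition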
# MrgX1 allo act – allosterically activates human MrgX1 receptor signaling; MrgX1-HEK293, Fluo-4 calcium flux, FDSS; hits give high values; B-score at 10 µM; 310,000 compounds, 0.63% hits;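 active means plate-corrected calcium response at least 3 library SD above typical, normal starting fluorescence, not activating the receptor alone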;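 further: compound read alongside a low EC10 to EC30 dose of BAM8-22 agonist; peak minus trough fluorescence over baseline measured at the second addition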
# RGS4 block valid – validation of RGS4 inhibitors; calcium response, % at 10 µM; shares compounds with RGS4 inh; 1,700 compounds, 65% hits; HEK293 M3R/RGS4, carbachol calcium Fluo-4 fluorescence; carbachol added at its EC20; 0 = buffer wells, 100 = carbachol control; AID 492999;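 active means duplicate-averaged calcium response above the buffer-only control mean plus 5 SD of those controls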;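 further: integrated fluorescence ratio F max minus min over baseline F0; higher response in RGS4-induced cells means RGS4 inhibition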
# RGS4 uninduced – counter-screen for RGS4 inhibitors: effect in non-induced cells. HEK293 M3R non-induced, carbachol calcium Fluo-4; submaximal (EC20) carbachol stimulus; buffer wells 0%, carbachol control wells 100%. 1,900 compounds, 20% hits. shares compounds with RGS4 inh. activity (percent), % at 10 µM; call rule not given here;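 further: RGS4 induction absent so cells express M3R without RGS4; higher means more calcium signal and flags a non-specific hit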
# RGS4 inh ctr2 – second RGS4 inhibitor counter-screen in uninduced cells lacking carbachol; shares compounds with RGS4 inh; HEK293 M3R/RGS4 non-induced, Fluo-4 calcium, no carbachol; normalised: buffer wells 0%, carbachol wells 100%; calcium response (agonist-mode artifact), % at 10 µM; 1,900 compounds, 22% hits;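 active means duplicate-averaged calcium rise in uninduced cells above buffer wells' mean plus 5 SD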
# Starred values were filed as active, the others as inactive; i = inactive; . = no result shown. Most compounds without a hit are left out; they make up all but 3.5% or so of the library.
SMILES,MrgX1 antag,RGS4 act,MrgX1 agonist,RGS4 inh,MrgX1 allo act,RGS4 block valid,RGS4 uninduced,RGS4 inh ctr2
CN1C(=O)/C(=C/c2cccc([N+](=O)[O-])c2)C(=O)N1c1ccccc1,i,i,i,36*,i,44%*,37%*,i
COc1cccc(C2CC(c3c(-c4ccccc4)c4cc(Cl)ccc4[nH]c3=O)=NN2S(C)(=O)=O)c1OC (stereo not given),i,i,i,5.2*,i,9.0%*,i,80%*
N#Cc1c(NC(=O)CSc2ncn[nH]2)sc2c1CCCC2,i,i,i,5.1*,i,8.5%*,i,i
COC(=O)c1cnn(-c2ccccc2)c1N,i,i,i,i,i,.,.,.
OC(CN1CCN(c2ccccn2)CC1)Cn1c2ccc(Cl)cc2c2cc(Cl)ccc21 (stereo not given),i,i,i,i,i,.,.,.
Nc1ncnc2c1ncn2C1OC(CO)C(O)C1N (stereo not given),i,i,i,i,i,.,i,i
CC(C(=O)NCCN1C(=O)S/C(=C\c2cccs2)C1=O)N1C(=O)c2ccccc2C1=O (stereo not given),i,i,i,i,i,.,.,.
CC(=O)c1c(C)oc2c1cc(NS(=O)(=O)c1ccc(C(=O)O)cc1)c1ccccc12,i,i,i,i,i,.,i,i
Cc1ccc(C(=O)/C=C/C(=O)O)cc1,i,i,i,16*,i,64%*,44%*,14%*
CC1CCc2c(sc(/N=C/c3ccco3)c2C(N)=O)C1 (stereo not given),i,i,i,i,i,.,.,.
CCOC(=O)N1CCN(CC(O)COc2c(C)cc(C)cc2C)CC1 (stereo not given),i,i,i,i,i,.,.,.
CCC(=O)Nc1cccc(NC(=O)c2ccc3c(c2)OCCO3)c1,i,i,i,i,i,i,i,i
COc1ccc(NC(=O)N2CCCC2C(=O)NCc2cccs2)cc1 (stereo not given),i,i,i,i,i,.,.,.
COc1ccc(C(=O)C2CCCN(C(=O)c3cccc(N(C)C)c3)C2)cc1OC (stereo not given),i,i,i,i,i,.,.,.
C/C(=N\N=C(/N)SC1CC(=O)N(c2ccc(Cl)c(Cl)c2)C1=O)c1cccs1 (stereo not given),i,i,i,6.4*,i,5.5%*,i,i
O=C(O)c1ccc2c(c1)C(=O)N(c1cccc(C(=O)/C=C/c3ccccc3)c1)C2=O,i,i,i,15*,i,68%*,i,i
NC(=S)Nc1cccc2cc3ccccc3cc12,i,i,i,i,i,.,.,.
O=C(c1ccco1)N1CCCN(Cc2cn[nH]c2-c2ccc(-c3ccccc3)cc2)CC1,i,i,i,4.9*,i,10%*,i,i
COc1cc(/C=C2/SC(=S)N(Cc3ccccc3)C2=O)ccc1O,i,i,i,6.4*,11*,12%*,i,34%*
Cc1ccc(-c2ccnc3c(Br)c(C)nn23)cc1,i,i,i,i,i,i,i,i
Cc1ccc(S(=O)(=O)N2CCN(C(=O)CNC(=O)c3ccc(Br)o3)CC2)cc1,i,i,i,i,i,.,.,.
Cc1cccc(-n2c(C)cc(/C=C3\NC(=O)NC3=O)c2C)c1,i,i,i,i,i,.,.,.
Cc1ccc(-c2c(C(=O)N/N=C/c3ccc(OC(C)C)cc3)nnn2-c2nonc2N)cc1,i,i,i,9*,i,28%*,43%*,i
CC(C)(C)OC(=O)NCCCC1=CC2=CC(=O)C(C)(O)C(=O)C2=CO1 (stereo not given),i,i,i,i,i,.,.,.
CCOc1ccccc1N1CCN(Cc2cn[nH]c2-c2ccc(F)cc2)CC1,i,i,i,6.8*,i,44%*,44%*,i
